{
  "source": "paper PMC5034155",
  "about": "(Journal of medicinal chemistry, 2016)",
  "key": {"PB1(5) bromodomain": {"biological_target": "PB1(5) bromodomain (Homo sapiens, UniProt Q86U86)", "sequence (Q86U86 653-763 limits assumed)": "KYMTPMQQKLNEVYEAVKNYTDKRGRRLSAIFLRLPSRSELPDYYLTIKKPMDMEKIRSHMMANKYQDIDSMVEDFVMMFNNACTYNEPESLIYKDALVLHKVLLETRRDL", "test": "DSF thermal shift, PB1", "assay_type": "binding", "conditions": "fragment screen against PB1(5); confirmed by ITC"}, "Family VIII bromodomains": {"test_system": "Family VIII bromodomains", "test": "Isothermal Titration Calorimetry, Family VIII bromodomains", "assay_type": "binding"}, "[1]": {"test_system": "non-family VIII bromodomains", "test": "Tm shift panel of 40 bromodomain proteins", "assay_type": "binding"}, "[2]": {"test_system": "non-family VIII bromodomains", "test": "BROMOscan profiling from DiscoveRx", "assay_type": "binding"}, "GFP-SMARCA2 in U2OS": {"biological_target": "GFP-SMARCA2 in U2OS (Homo sapiens, UniProt P51531)", "sequence (P51531 1-1572 isoform P51531-2)": "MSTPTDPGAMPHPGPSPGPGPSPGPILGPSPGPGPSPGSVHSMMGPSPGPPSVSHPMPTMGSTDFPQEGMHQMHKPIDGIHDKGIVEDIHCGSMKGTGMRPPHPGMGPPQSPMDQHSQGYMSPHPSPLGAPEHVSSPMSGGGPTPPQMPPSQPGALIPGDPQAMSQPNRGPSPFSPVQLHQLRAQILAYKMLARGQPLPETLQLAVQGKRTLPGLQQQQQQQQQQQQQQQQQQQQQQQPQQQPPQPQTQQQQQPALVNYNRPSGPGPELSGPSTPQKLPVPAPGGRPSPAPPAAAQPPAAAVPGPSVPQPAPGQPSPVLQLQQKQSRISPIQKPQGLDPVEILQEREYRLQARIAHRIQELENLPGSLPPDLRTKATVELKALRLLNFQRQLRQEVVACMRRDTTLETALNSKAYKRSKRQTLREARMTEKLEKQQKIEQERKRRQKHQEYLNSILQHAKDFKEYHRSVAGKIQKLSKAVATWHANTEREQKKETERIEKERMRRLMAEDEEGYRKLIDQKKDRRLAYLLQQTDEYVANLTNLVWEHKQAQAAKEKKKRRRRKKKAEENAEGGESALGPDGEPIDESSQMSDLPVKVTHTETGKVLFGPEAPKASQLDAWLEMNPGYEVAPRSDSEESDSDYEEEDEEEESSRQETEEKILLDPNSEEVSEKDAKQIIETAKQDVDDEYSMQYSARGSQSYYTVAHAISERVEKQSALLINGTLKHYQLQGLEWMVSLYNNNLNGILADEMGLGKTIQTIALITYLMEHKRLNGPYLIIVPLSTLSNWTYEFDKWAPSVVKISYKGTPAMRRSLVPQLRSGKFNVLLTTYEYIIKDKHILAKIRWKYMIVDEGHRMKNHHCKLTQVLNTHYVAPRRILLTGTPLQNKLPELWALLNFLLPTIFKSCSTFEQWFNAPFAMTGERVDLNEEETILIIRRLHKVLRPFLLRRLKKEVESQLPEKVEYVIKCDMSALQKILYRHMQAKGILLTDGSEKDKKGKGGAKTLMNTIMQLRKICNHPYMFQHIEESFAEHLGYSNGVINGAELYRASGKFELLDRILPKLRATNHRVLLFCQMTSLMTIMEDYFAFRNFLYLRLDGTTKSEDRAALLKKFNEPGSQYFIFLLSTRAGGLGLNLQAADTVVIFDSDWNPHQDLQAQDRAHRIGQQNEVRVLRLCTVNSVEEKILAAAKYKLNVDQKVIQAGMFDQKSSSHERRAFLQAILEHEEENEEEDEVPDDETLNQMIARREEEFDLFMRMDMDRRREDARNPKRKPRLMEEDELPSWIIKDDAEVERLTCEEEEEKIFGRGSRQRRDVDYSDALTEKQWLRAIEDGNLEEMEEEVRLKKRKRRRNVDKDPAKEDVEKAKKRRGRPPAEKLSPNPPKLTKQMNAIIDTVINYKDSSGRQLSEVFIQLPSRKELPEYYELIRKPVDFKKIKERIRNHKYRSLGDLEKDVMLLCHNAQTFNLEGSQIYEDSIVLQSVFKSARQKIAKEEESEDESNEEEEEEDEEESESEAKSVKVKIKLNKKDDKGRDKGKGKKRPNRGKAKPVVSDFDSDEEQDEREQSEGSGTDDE", "test": "SMARCA2 FRAP assay", "assay_type": "cell-based", "conditions": "U2OS treated with SAHA"}, "GFP-PB1": {"biological_target": "GFP-PB1 (Homo sapiens, UniProt Q86U86)", "sequence (Q86U86 whole entry)": "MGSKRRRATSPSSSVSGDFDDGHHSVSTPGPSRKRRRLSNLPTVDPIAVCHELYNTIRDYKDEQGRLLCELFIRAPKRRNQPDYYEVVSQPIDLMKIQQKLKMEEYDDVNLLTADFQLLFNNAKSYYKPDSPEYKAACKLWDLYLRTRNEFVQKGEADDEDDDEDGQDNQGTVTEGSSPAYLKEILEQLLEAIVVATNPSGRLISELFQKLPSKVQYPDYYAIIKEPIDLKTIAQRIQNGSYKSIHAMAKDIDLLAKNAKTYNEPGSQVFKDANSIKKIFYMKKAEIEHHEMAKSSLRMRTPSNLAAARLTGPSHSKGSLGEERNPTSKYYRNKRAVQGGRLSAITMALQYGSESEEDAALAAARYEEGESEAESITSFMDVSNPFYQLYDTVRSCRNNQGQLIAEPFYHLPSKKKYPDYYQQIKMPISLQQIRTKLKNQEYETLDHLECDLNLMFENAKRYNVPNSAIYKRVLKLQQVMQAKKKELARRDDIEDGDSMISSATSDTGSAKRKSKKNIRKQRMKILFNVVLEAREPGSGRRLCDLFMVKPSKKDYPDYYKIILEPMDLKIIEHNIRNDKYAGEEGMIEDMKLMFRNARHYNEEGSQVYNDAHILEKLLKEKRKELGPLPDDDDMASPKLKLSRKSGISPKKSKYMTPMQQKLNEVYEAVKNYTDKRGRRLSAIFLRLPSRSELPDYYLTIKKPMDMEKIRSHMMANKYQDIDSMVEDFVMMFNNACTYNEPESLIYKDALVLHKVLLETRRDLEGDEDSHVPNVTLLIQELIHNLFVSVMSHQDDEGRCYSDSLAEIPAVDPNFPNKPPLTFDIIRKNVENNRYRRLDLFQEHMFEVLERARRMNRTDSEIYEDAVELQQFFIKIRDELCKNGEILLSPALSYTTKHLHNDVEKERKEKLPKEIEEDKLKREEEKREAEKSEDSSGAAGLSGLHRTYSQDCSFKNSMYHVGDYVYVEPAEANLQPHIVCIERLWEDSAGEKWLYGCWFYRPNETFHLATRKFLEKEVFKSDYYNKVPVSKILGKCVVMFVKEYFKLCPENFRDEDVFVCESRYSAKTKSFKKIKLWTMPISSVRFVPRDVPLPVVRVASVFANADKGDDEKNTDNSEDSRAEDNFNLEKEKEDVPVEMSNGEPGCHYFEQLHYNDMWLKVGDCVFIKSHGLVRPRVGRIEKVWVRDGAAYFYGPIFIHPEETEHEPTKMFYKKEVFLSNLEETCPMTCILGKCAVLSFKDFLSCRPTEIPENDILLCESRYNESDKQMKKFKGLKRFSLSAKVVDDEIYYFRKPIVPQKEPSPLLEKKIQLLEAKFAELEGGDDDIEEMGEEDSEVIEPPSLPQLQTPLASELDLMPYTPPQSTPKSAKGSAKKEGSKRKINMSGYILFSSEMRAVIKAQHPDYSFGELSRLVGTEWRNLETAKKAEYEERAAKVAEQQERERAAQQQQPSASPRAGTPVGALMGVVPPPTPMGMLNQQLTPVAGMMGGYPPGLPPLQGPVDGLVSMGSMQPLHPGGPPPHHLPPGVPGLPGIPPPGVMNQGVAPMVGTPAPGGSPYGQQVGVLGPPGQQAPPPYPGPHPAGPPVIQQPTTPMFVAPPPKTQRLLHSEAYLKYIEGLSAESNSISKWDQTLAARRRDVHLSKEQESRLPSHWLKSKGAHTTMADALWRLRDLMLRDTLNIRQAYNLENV", "test": "PB1 FRAP assay", "assay_type": "cell-based", "conditions": "SAHA treated", "how_it_was_run": "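GFP-tagged PB1 (wild type or N263A / N707F acetyl-lysine-site mutants) expressed by transfection in cells pretreated with SAHA (2.5 μM) to hyperacetylate chromatin. Test compound given at several doses. Read-out is the half-time (t½) of fluorescence recovery after photobleaching, averaged from individual recovery curves of at least 20 cells per group with SEM. p-values are relative to wild type with SAHA.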"}, "SMARCA4": {"biological_target": "SMARCA4 (Homo sapiens, UniProt P51532)", "sequence (P51532 whole entry)": "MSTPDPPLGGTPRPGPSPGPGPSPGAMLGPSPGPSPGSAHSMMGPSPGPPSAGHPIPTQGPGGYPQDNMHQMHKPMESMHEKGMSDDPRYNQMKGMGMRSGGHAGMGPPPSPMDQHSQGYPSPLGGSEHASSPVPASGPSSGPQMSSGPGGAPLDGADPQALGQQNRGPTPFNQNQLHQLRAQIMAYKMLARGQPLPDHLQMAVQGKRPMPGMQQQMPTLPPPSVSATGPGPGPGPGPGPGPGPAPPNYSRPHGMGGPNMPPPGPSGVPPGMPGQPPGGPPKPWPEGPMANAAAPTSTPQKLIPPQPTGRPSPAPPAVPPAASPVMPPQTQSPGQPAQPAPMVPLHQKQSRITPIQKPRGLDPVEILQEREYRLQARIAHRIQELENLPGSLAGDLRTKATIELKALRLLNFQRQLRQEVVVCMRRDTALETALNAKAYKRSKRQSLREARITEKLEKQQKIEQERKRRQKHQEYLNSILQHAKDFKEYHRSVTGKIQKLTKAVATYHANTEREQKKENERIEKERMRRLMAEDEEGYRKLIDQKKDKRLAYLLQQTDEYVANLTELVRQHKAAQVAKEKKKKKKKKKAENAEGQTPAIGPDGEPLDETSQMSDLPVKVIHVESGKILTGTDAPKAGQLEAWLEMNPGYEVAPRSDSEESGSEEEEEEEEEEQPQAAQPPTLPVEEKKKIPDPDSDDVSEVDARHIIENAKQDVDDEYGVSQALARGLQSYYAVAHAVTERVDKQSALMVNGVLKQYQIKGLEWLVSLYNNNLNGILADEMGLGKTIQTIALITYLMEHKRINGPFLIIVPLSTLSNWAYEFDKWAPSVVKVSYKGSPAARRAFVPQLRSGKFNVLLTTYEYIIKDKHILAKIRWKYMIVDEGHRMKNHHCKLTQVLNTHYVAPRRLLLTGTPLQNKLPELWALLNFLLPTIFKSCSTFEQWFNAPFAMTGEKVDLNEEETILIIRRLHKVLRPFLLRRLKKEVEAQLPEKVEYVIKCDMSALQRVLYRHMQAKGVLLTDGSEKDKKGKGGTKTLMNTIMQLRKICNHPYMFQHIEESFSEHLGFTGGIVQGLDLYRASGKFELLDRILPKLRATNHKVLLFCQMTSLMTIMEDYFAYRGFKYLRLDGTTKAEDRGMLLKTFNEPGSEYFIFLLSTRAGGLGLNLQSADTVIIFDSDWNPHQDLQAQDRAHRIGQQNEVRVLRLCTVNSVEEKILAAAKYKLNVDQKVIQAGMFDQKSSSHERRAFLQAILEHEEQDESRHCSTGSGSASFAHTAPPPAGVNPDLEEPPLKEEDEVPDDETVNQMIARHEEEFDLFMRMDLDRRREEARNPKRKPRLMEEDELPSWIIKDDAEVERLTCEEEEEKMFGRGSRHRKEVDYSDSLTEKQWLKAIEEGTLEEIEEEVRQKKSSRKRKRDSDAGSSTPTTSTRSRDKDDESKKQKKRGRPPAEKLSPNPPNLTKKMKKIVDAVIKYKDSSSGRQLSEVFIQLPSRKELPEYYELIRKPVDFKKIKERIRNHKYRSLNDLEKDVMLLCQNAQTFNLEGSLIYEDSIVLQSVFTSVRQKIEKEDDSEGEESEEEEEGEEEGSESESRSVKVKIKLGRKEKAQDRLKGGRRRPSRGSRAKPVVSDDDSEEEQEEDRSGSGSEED", "test": "SMARCA4 FRAP assay", "assay_type": "cell-based", "how_it_was_run": "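Run like the SMARCA2 FRAP: U2OS cells treated with the HDAC inhibitor SAHA to induce hyperacetylation, transfected with a GFP-tagged bromodomain construct, and exposed to test compound. Chromatin displacement is read as the fluorescence recovery half-time after photobleaching.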"}, "[3]": {"test_system": "clear cell renal cell carcinoma cell lines (786-O and Rcc4)", "test": "ccRCC cell line proliferation", "assay_type": "cell-based", "conditions": "786-O (wild type PB1) and Rcc4 (PB1 downregulation)"}, "[4]": {"test": "Chemical stability in cell media", "assay_type": "physicochemical", "conditions": "after one week in cell media at 37°C"}, "[5]": {"test_system": "C2C12 and C3H10T1/2 cells", "test": "MTT cell viability assay", "assay_type": "cell-based", "conditions": "up to 50 μM dose, 72 hours"}, "[6]": {"test_system": "C3H10T1/2 mesenchymal cells", "test": "Adipocyte differentiation", "assay_type": "cell-based", "conditions": "20 μM"}},
  "data": [
    {"smiles": "O=C(O)c1ccccc1O", "note": "[Compound 1, salicylic acid]", "values": [
      {"measurement": "fragment screen hit quality (DSF)", "setting": "PB1(5) bromodomain", "result": "weak, but highly ligand efficient hit"}
    ]},
    {"smiles": "O=C(/C=C/N1[C@H]2CC[C@@H]1c1ncnc(NC3CC3)c1C2)c1ccccc1O", "note": "[Compound 17]", "values": [
      {"measurement": "binding to Family VIII bromodomains by ITC", "setting": "Family VIII bromodomains", "result": "potent binder to most of the Family VIII bromodomains"},
      {"measurement": "selectivity over non-family VIII bromodomains, Tm shift panel", "setting": "[1]", "result": "not active"},
      {"measurement": "selectivity over non-family VIII bromodomains, BROMOscan", "setting": "[2]", "result": "not active"},
      {"measurement": "FRAP half-recovery time (t1/2) of GFP-SMARCA2", "setting": "GFP-SMARCA2 in U2OS", "result": "accelerated FRAP half-recovery time (t1/2) significantly in a dose dependent manner"},
      {"measurement": "displacement of GFP-PB1 from chromatin (FRAP)", "setting": "GFP-PB1; 1 μM", "result": "able to displace PB1 from chromatin"},
      {"measurement": "SMARCA4 in cell target engagement (FRAP)", "setting": "SMARCA4", "result": "confirmed"},
      {"measurement": "effect on cell line proliferation", "setting": "[3]", "result": "did not show any effect"}
    ]},
    {"smiles": "C#CCNc1ccnc(N2C[C@H]3C[C@@H]2CN3/C=C/C(=O)c2cccc(OC)c2O)n1", "note": "[Compound 18]", "values": [
      {"measurement": "half-recovery time of GFP-PB1 (FRAP)", "setting": "GFP-PB1", "result": "no effect"}
    ]},
    {"smiles": "O=C(/C=C/N1C[C@H]2C[C@@H]1CN2c1ccccn1)c1ccccc1O", "note": "[Compound 16, (E)-1-(2-hydroxyphenyl)-3-((1R,4R)-5-(pyridin-2-yl)-2,5-diazabicyclo[2.2.1]heptan-2-yl)prop-2-en-1-one]", "values": [
      {"measurement": "compound recovered", "setting": "[4]", "result": "Greater than 90%"},
      {"measurement": "SMARCA4 in cell target engagement (FRAP)", "setting": "SMARCA4", "result": "confirmed"},
      {"measurement": "effect on cell line proliferation", "setting": "[3]", "result": "did not show any effect"},
      {"measurement": "cytotoxic effect (MTT cell viability)", "setting": "[5]", "result": "did not have significant cytotoxic effect"},
      {"measurement": "inhibition of adipogenesis", "setting": "[6]", "result": "Near complete inhibition"}
    ]}
  ]
}
